Test results published in ChEMBL document CHEMBL3751698, “5,7-Disubstituted-[1,2,4]triazolo[1,5-a][1,3,5]triazines as pharmacological tools to explore the antagonist selectivity profiles toward adenosine receptors” (Eur J Med Chem, 2016).

Columns and labels:
[1] = species on record: Homo sapiens; experiment: Selectivity index, ratio of Ki for human A1 adenosine receptor to Ki for human A2A adenosine receptor
[2] = biological target: Adenosine receptor A2a (Homo sapiens, UniProt P29274); experiment: Displacement of [3H]NECA from human A2A adenosine receptor expressed in CHO cell membranes
Chain of Adenosine receptor A2a (P29274 whole entry): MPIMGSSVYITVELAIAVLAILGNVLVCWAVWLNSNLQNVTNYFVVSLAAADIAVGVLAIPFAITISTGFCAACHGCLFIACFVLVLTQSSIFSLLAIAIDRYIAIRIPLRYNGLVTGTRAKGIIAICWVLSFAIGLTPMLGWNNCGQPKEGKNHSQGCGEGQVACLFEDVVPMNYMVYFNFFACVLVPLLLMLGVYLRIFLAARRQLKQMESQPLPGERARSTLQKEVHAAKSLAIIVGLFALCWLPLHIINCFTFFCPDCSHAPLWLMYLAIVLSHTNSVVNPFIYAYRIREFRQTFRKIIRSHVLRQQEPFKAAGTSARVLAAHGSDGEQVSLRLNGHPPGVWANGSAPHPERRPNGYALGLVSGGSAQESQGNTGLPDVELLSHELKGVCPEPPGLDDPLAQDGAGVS
Outline: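 Crude membranes from stably transfected CHO cells, prepared by a two-step spin (1,000 x g, then 100,000 x g). Competition with 10 nM [3H]NECA, with nonspecific binding measured in presence of 100 µM R-PIA. Ki derived from competition experiments.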

[3] = biological target: T1, Adenosine receptor A3 (Homo sapiens, UniProt P0DMS8); experiment: Displacement of [3H]HEMADO from human A3 adenosine receptor expressed in CHO cell membranes
T1 sequence (P0DMS8 whole entry): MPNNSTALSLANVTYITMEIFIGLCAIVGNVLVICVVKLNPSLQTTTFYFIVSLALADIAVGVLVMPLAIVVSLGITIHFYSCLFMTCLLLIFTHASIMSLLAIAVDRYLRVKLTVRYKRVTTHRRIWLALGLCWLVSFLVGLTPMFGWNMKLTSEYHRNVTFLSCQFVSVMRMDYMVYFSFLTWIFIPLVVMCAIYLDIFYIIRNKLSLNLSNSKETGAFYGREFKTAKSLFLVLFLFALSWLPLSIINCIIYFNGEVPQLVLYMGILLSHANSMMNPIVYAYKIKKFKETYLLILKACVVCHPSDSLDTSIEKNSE
Outline: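 Two-step centrifugation (1,000 x g, then 100,000 x g) of stably transfected CHO cells gave the membranes. Displacement of 1 nM [3H]HEMADO; nonspecific binding taken with 100 µM R-PIA. Ki computed from competition data.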

[4] = biological target: T2, Adenosine receptor A1 (Homo sapiens, UniProt P30542); experiment: Displacement of [3H]CCPA from human A1 adenosine receptor expressed in CHO cell membranes
T2 sequence (P30542 whole entry): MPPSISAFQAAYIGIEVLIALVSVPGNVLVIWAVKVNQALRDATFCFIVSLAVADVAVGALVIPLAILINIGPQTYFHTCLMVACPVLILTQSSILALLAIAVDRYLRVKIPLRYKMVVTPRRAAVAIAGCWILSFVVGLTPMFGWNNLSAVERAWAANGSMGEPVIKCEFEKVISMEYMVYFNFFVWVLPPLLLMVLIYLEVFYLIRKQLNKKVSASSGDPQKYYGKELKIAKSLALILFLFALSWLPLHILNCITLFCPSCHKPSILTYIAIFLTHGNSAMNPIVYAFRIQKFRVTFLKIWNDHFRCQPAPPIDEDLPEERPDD
Outline: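 Membranes from stably transfected CHO cells (1,000 x g spin to clear nuclei and debris, then 100,000 x g pellet), resuspended in binding buffer and frozen. Competition against 1 nM [3H]CCPA; nonspecific binding defined with 1 mM theophylline. Ki calculated from competition curves.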

[5] = biological target: T3, Adenosine receptor A2b (Homo sapiens, UniProt P29275); experiment: Antagonist activity at human A2B adenosine receptor expressed in CHO cell membranes assessed as inhibition of NECA stimulated adenylyl cyclase activity; format: functional, cell-based
T3 sequence (P29275 whole entry): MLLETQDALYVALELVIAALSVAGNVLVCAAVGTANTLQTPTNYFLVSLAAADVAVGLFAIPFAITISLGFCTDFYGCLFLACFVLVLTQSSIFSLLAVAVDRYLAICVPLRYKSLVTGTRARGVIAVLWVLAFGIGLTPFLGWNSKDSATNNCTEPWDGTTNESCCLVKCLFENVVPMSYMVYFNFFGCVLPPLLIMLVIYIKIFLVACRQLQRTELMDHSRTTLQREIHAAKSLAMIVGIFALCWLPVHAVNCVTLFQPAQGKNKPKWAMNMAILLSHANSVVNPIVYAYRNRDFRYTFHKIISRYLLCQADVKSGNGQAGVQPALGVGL
Outline: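 CHO cells stably expressing hA2B; crude membranes from a single high-speed spin, resuspended in 50 mM Tris/HCl pH 7.4 and used fresh. Incubated 20 min with about 150,000 cpm [α-32P]ATP in a mixture without EDTA and NaCl. IC50 for inhibition of NECA-stimulated cyclase obtained by Hill equation fit.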

[6] = species on record: Homo sapiens; experiment: Selectivity index, ratio of Ki for human A3 adenosine receptor to Ki for human A2A adenosine receptor

Structure (SMILES) | Ratio Ki [1] | Ki [2] [nM] | Ki [3] [nM] | Ki ([4]; read-out: Ki) [nM] | IC50 [5] [nM] | Ratio Ki [6] | Ki ([4]; cho)
Fc1ccc(CNc2nc(NCc3ccc(F)cc3)n3nc(-c4ccco4)nc3n2)cc1 | > 2290 | 43.6 | 123 | > 100000 | > 30000 | 2.82 | –
Nc1nc(NC2CCCCC2)nc2nc(-c3ccco3)nn12 | 38.8 | 3.56 | 370 | 138 | 13400 | 104 | –
CC(C)Nc1nc(N)n2nc(-c3ccco3)nc2n1 | 66.5 | 64.8 | 568 | 4310 | > 30000 | 8.76 | –
c1ccc(CNc2nc(NC3CCCCC3)n3nc(-c4ccco4)nc3n2)cc1 | 4.2 | 15.2 | 455 | 63.9 | > 30000 | 29.9 | –
Fc1ccc(CNc2nc(Oc3ccccc3)nc3nc(-c4ccco4)nn23)cc1 | > 110 | 905 | > 100000 | > 100000 | > 30000 | > 110 | –
CC(C)Nc1nc(NC(=O)Cc2ccccc2)n2nc(-c3ccco3)nc2n1 | 18.2 | 393 | 257 | 7150 | > 30000 | 0.65 | –
CNc1nc(NCc2ccccc2)n2nc(-c3ccco3)nc2n1 | 16 | 173 | 275 | 2770 | > 30000 | 1.59 | –
CNc1nc(N)n2nc(-c3ccco3)nc2n1 | 52.1 | 49.3 | 1560 | 2570 | > 30000 | 31.6 | –
O=C(Nc1ccccc1)Nc1nc(NCc2ccccc2)nc2nc(-c3ccco3)nn12 | 216 | 1.44 | 29.7 | 311 | 4360 | 20.6 | –
CNc1nc(NCc2ccc(F)cc2)n2nc(-c3ccco3)nc2n1 | 13.1 | 235 | 557 | 3080 | > 30000 | 2.37 | –
c1ccc(Oc2nc(NC3CCCCC3)n3nc(-c4ccco4)nc3n2)cc1 | 6.7 | 113 | 294 | 757 | > 30000 | 2.6 | –
c1ccc(CNc2nc(NCc3ccccc3)n3nc(-c4ccco4)nc3n2)cc1 | 38.4 | 20.4 | 37 | 784 | 11800 | 1.81 | –
O=C(Nc1nc(NC2CCCCC2)nc2nc(-c3ccco3)nn12)c1ccccc1 | 7.41 | 1020 | 8500 | 7560 | > 30000 | 8.33 | –
c1coc(-c2nc3nc(NC4CCCCC4)nc(NC4CCCCC4)n3n2)c1 | 1.73 | 177 | 129 | 306 | > 30000 | 0.73 | –
O=C(Nc1ccccc1)Nc1nc(NC2CCCCC2)nc2nc(-c3ccco3)nn12 | 120 | 7.87 | 349 | 946 | > 30000 | 44.3 | –
CC(C)Nc1nc(NC(=O)c2ccccc2)n2nc(-c3ccco3)nc2n1 | 11.3 | 2150 | 13400 | 24400 | > 30000 | 6.23 | –
O=C(Nc1nc(NCc2ccccc2)nc2nc(-c3ccco3)nn12)c1ccccc1 | 15.2 | 95.2 | 250 | 1450 | > 30000 | 2.63 | –
CNc1nc(NC(=O)Nc2ccccc2)n2nc(-c3ccco3)nc2n1 | 38.6 | 99.6 | 572 | 3850 | > 30000 | 5.74 | –
Nc1nc(NCc2ccccc2)nc2nc(-c3ccco3)nn12 | 85.2 | 1.11 | 30.8 | 94.6 | 2210 | 27.7 | –
O=C(Cc1ccccc1)Nc1nc(NCc2ccccc2)nc2nc(-c3ccco3)nn12 | 125 | 5.39 | 45.5 | 676 | 7620 | 8.44 | –
c1ccc(CNc2nc(Oc3ccccc3)nc3nc(-c4ccco4)nn23)cc1 | > 178 | 560 | 375 | > 100000 | > 30000 | 0.67 | –
O=C(Cc1ccccc1)Nc1nc(NC2CCCCC2)nc2nc(-c3ccco3)nn12 | 42.8 | 23.6 | 286 | 1010 | > 30000 | 12.1 | –
CC(C)Nc1nc(NC2CCCCC2)n2nc(-c3ccco3)nc2n1 | 2.02 | 397 | 105 | 801 | > 30000 | 0.26 | –
CNc1nc(NC(=O)Cc2ccccc2)n2nc(-c3ccco3)nc2n1 | 29.9 | 300 | 1670 | 8960 | > 30000 | 5.57 | –
c1ccc(CNc2nc(NC3CCCCC3)nc3nc(-c4ccco4)nn23)cc1 | – | – | – | – | – | – | ND(Insoluble)
Fc1ccc(CNc2nc(NCc3ccccc3)nc3nc(-c4ccco4)nn23)cc1 | 68.3 | 21.8 | 75.3 | 1490 | > 30000 | 3.45 | –
